Measurements from PubChem BioAssay.
The source made the active and inactive calls.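 How the source made its calls, unless noted: active means a full or partial loss of lipid-probe fluorescence in the fish gall bladder, intestine or both, judged by eye; inactive means no fluorescence loss, or compound toxic to the fish.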

Key:
[1] = inhibitors of TNFa-induced NFkB p65 translocation, primary screen, imaging, HUVEC, MLSMR starter and 10KST1 sets (AID 438;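 active means inhibition above 20% together with a positive visual image hit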;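 further: compound added about 3h40 before a 20 min TNFalpha stimulation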;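 on inhibition: signal is the nuclear over cytoplasmic p65 intensity ratio per well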); settings: HUVEC TNFa-induced p65 nuclear translocation; cell count: measured here: nuclei count (cytotoxicity indicator), at 2.08 µM; inhibition: at 2 µM, stronger effect = higher value, 0% TNFa-plus-vehicle, 100% no-TNFa wells
[2] = inhibitors of E-selectin induction by TNFa, primary screen, imaging, HUVEC, immunofluorescence, MLSMR starter and 10KST1 sets (AID 487;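 active means visually confirmed hit in the image check and inhibition above 20%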;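 on inhibition: signal is fraction of cell area covered by stained E-selectin grains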;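 on nuclei count: 100% = median nuclei count of all wells on the same plate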); settings: HUVEC TNFalpha-induced E-selectin immunofluorescence imaging, at 2 µM; inhibition: stronger effect = higher value; nuclei count: measured here: cell number, toxicity
[3] = DUSP6 inhibitors restoring Erk phosphorylation by chemical complementation, primary imaging in DUSP6-transfected HeLa (AID 609;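 active means compounds giving at least 50% inhibition in the cell-based MKP-3 phosphatase rescue imaging test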;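 on inhibition: phospho-Erk level distribution per well compared with pooled transfected vehicle control wells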); settings: HeLa MKP-3 transfected, phospho-Erk imaging KS statistic, at 10 µM, cells stimulated with TPA for 15 min
[4] = biological target: Dual specificity protein phosphatase 6 (Homo sapiens) (UniProt Q16828); experiment: as above; settings: HeLa MKP-3 transfected, phospho-Erk imaging KS statistic; at 10 µM; stronger effect = higher value; cells stimulated with TPA for 15 min
Chain of Dual specificity protein phosphatase 6 (Homo sapiens) (Q16828 whole entry, looked up): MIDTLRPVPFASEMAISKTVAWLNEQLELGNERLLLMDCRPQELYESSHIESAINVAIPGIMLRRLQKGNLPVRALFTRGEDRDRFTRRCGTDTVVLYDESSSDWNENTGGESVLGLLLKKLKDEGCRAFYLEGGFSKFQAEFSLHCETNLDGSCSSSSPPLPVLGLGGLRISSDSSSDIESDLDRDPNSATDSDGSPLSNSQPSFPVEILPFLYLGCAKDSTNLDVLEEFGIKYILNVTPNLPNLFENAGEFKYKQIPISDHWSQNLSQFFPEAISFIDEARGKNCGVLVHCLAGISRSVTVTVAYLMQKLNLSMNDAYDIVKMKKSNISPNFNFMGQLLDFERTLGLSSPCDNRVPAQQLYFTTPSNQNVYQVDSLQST

[5] = biological target: Voltage-gated potassium channel subunit beta-2 (Rattus norvegicus) (UniProt P62483); experiment: KvBeta enzyme negative modulators, primary screen, biochemical, NADPH fluorescence (AID 622;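 active means fluorescence slope higher than the sample average by over 3 SD, cut at about -0.22 in these data, passing the limit was not always enough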;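 further: slope of raw intensity against log time taken from 70 to 1610 s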); settings: recombinant KvBeta, 4-cyanobenzaldehyde reduction, at 10 µM, stronger effect = higher value
Chain of Voltage-gated potassium channel subunit beta-2 (Rattus norvegicus) (P62483 whole entry, looked up): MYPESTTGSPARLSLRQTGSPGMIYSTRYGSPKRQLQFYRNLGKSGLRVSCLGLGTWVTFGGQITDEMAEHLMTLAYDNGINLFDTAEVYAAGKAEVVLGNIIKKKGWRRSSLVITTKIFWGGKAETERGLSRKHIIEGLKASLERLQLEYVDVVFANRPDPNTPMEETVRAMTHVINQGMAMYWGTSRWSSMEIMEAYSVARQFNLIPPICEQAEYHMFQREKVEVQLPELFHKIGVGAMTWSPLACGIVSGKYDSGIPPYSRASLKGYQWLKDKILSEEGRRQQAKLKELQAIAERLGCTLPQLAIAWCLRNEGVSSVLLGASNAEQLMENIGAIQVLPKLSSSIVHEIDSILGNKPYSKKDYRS

[6] = biological target: Voltage-gated potassium channel subunit beta-2 (Rattus norvegicus) (UniProt P62483); experiment: KvBeta positive modulators, primary screen, biochemical, NADPH fluorescence (AID 623;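 active means NADPH fluorescence slope more negative than the mean of all samples by about 3 SD, 99.7% confidence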;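 further: fluorescence intensity change per second fitted from 20 to 320 s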); settings: Recombinant KvBeta, NADPH fluorescence decrease slope, 10 min; at 10 µM; stronger effect = lower value
[7] = biological target: Alpha-2C adrenergic receptor (Homo sapiens) (UniProt P18825); experiment: modulators of alpha2C/GIRK thallium flux, primary screen, cell-based, HEK293 alpha2C/GIRK1/2 (AID 624;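 active means fluorescence slope after compound addition differing from the mean of all screened samples at 99.7% confidence, in either direction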;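 further: slope of fluorescence ratio to pre-addition baseline per second over 15 to 24 s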); settings: thallium flux BTC fluorescence, at 10 µM, actives lie on both sides
Chain of Alpha-2C adrenergic receptor (Homo sapiens) (P18825 whole entry, looked up): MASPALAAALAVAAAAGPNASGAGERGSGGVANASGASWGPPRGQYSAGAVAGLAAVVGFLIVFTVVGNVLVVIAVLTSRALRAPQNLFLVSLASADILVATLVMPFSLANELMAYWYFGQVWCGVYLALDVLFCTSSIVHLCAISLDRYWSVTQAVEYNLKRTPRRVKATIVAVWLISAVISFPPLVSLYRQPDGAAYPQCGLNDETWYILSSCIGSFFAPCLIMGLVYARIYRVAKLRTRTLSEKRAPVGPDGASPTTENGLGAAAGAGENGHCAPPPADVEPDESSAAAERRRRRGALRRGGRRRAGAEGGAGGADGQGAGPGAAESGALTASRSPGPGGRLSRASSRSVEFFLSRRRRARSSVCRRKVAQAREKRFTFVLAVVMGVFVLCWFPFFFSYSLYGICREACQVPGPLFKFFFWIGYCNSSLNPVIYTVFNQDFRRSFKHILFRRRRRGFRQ

[8] = inhibitors of larval lipid processing in zebrafish, primary screen, whole organism, PED6 fluorescence, gall bladder and intestine (AID 686); settings: Zebrafish larvae PED6 lipid processing, fluorescence scoring; screened at 20 µM (by protocol);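 further: larvae 5 to 7 days old with five fish per well; signal comes from phospholipase A2 cleavage of quenched PED6 carried via bile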
Method in brief: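 Incubation: overnight exposure of larvae to compound plus PED6 / Test system: live zebrafish larvae aged 5-7 days, whole organism / Amount: 5 larvae per well / Read-out basis: visual per-well fluorescence inhibition score / Signal: visual fluorescence microscopy scoring of gall bladder, gut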

[9] = inhibitors of Chlamydomonas gravitaxis, primary screen, whole organism, Chlamydomonas reinhardtii, WT vs cilia-less mutant, absorbance, 96-well (AID 463189;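 active means inhibition at or above 50% relative to wild type and mutant plate controls; inactive means inhibition below 50%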;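 further: 0% = wild type cc124 cells in DMSO and 100% = ciliumless bld1 mutant cells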); settings: OD600 absorbance, 2 days, at 10 µM, stronger effect = higher value
[10] = measured here: cell density z-score
[11] = measured here: nuclear c-Myc green intensity z-score
[12] = measured here: nuclear pErk red intensity z-score, stronger effect = higher value

SMILES: CCOC(=O)c1c(C)n(C)c2ccc(OC)c(NC(=O)CN3CCN(Cc4ccccc4)CC3)c12
- cell count [1]: 291
- inhibition [1]: 0.8% (inactive)
- inhibition [2]: -14% (inactive)
- nuclei count [2]: 93.5%
- z-score [3, 10]: -0.908
- z-score [3, 11]: 0.5
- z-score [3, 12]: 1.45
- inhibition [4]: -6.59% (inactive)
- fluorescence slope [5]: -0.431 (inactive)
- NADPH fluorescence slope [6]: -0.000147 (inactive)
- slope [7]: 0.00677 (inactive)
- outcome [8]: inactive
- inhibition [9]: -10.1% (inactive)

SMILES: CC(C(=O)N1CCCCC1)N1C(=O)c2ccccc2C1=O (stereo unspecified)
- cell count [1]: 352
- inhibition [1]: -17.2% (inactive)
- inhibition [2]: -54% (inactive)
- nuclei count [2]: 122%
- z-score [3, 10]: 2.3
- z-score [3, 11]: -0.711
- z-score [3, 12]: -0.781
- inhibition [4]: 17.5% (inactive)
- fluorescence slope [5]: -0.452 (inactive)
- NADPH fluorescence slope [6]: -0.000116 (inactive)
- slope [7]: 0.00537 (inactive)
- outcome [8]: inactive
- inhibition [9]: 10.7% (inactive)

SMILES: Fc1cnc(N2CCOCC2)nc1NCc1ccccc1
- cell count [1]: 649
- inhibition [1]: -2.3% (inactive)
- inhibition [2]: 32.4% (inactive)
- nuclei count [2]: 156%
- z-score [3, 10]: -0.315
- z-score [3, 11]: 0.582
- z-score [3, 12]: 0.114
- inhibition [4]: 6.51% (inactive)
- fluorescence slope [5]: -0.388 (inactive)
- NADPH fluorescence slope [6]: -5.9e-05 (inactive)
- slope [7]: 0.00592 (inactive)
- outcome [8]: inactive
- inhibition [9]: 0.319% (inactive)

SMILES: CC(C)N1CCc2c(sc(N)c2C#N)C1
- cell count [1]: 617
- inhibition [1]: -10.3% (inactive)
- inhibition [2]: 39.1% (inactive)
- nuclei count [2]: 177%
- z-score [3, 10]: -1.53
- z-score [3, 11]: 0.299
- z-score [3, 12]: 0.555
- inhibition [4]: 2.71% (inactive)
- fluorescence slope [5]: -0.418 (inactive)
- NADPH fluorescence slope [6]: -6.5e-05 (inactive)
- slope [7]: 0.00503 (inactive)
- outcome [8]: inactive
- inhibition [9]: 5.66% (inactive)

SMILES: O=C(c1ccc(=O)oc1)N1CCOCC1
- cell count [1]: 357
- inhibition [1]: -5.3% (inactive)
- inhibition [2]: -8.3% (inactive)
- nuclei count [2]: 167%
- z-score [3, 10]: 1.26
- z-score [3, 11]: -0.649
- z-score [3, 12]: 0.718
- inhibition [4]: -6.59% (inactive)
- fluorescence slope [5]: -0.46 (inactive)
- NADPH fluorescence slope [6]: -0.000126 (inactive)
- slope [7]: 0.0053 (inactive)
- outcome [8]: inactive
- inhibition [9]: 25% (inactive)

SMILES: COc1cc(C(=O)OCCN2CCCCC2)ccc1O
- cell count [1]: 675
- inhibition [1]: -2.2% (inactive)
- inhibition [2]: 38.8% (inactive)
- nuclei count [2]: 199%
- z-score [3, 10]: -0.395
- z-score [3, 11]: -0.645
- z-score [3, 12]: 0.828
- inhibition [4]: -3.98% (inactive)
- fluorescence slope [5]: -0.493 (inactive)
- NADPH fluorescence slope [6]: -0.000169 (inactive)
- slope [7]: 0.00513 (inactive)
- outcome [8]: inactive
- inhibition [9]: 17.1% (inactive)

SMILES: Cc1ccc(OCC(=O)NCC(=O)n2nc(C)cc2C)cc1
- cell count [1]: 580
- inhibition [1]: -8% (inactive)
- inhibition [2]: 13.1% (inactive)
- nuclei count [2]: 170%
- z-score [3, 10]: -0.967
- z-score [3, 11]: -0.193
- z-score [3, 12]: 1.92
- inhibition [4]: -7.01% (inactive)
- fluorescence slope [5]: -0.382 (inactive)
- NADPH fluorescence slope [6]: -2.8e-05 (inactive)
- slope [7]: 0.00489 (inactive)
- outcome [8]: inactive
- inhibition [9]: -1.21% (inactive)
